Assay results pooled from the literature.
Medium: plasma

SMILES | system | setting | Tmax [h]
COc1ccc2c(c1)CN(C(=O)CCN1CCC(Cc3ccccc3)CC1)CC[S@@+]2[O-] | male human | intravenous, 0.15 mg/kg, healthy volunteers | 0
OC[C@H]1O[C@@H](c2cc(Cc3ccc(C4CC4)cc3)c(Cl)c3c2CCO3)[C@H](O)[C@@H](O)[C@@H]1O | human | oral, 0.3 mg, single dose, fed, healthy volunteers | 2
N#Cc1cccc(-c2ccc3ncc(-c4cc(F)cc(F)c4)c(N4CCC(N)CC4)c3c2)c1O | male human | intravenous, 50 µg | 0.03
COc1ccc(-c2c(Nc3ccccn3)[nH]c3c(C4=CCCCC4)c(-c4ccccc4)nn3c2=O)cc1 | human | oral, 200 mg twice daily, multiple doses, patients | 1
CC(C)n1cc(C#N)c2cc(-n3cc(C(=O)O)cn3)ccc21 | human | oral, 25 mg, single dose, fasted, healthy volunteers | 3.26
C[C@@H](Oc1ccc(S(C)(=O)=O)cc1C(=O)N1C[C@@H]2C[C@]2(c2cc(C(F)(F)F)on2)C1)C(F)(F)F | human | oral, 10 mg, single dose, fasted | 3.5
CC(=O)N(C)[C@H]1CCN(C(=O)c2cnc3c(c2)C[C@](C)(c2ccc(F)cc2)N3)C1 | male human | oral, 15 mg, multiple doses, once daily, steady state | 1.14
O=C(COc1ccc(Cl)cc1)NC12CC(c3nnc([C@H]4C[C@@H](OC(F)(F)F)C4)o3)(C1)C2 | human | oral, 260 mg, multiple doses, once daily, steady state, healthy volunteers | 3
CC1(C)CC[C@]2(NC(=O)C(C)(F)F)CC[C@]3(C)[C@H](C(=O)C=C4[C@@]5(C)C=C(C#N)C(=O)C(C)(C)[C@@H]5CC[C@]43C)[C@@H]2C1 | human | oral, 150 mg, single dose | 12
